CHOP UPR activ = apoptotic UPR (CHOP) activation | CHO-CHOP luciferase reporter, luminescence; percent of tunicamycin response over DMSO baseline | actives 0.34% (n = 330,000) | AID 449763 | activation, % at 10 µM;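 active means at 10 µM dose, activation of 40% or more, normalized to positive control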;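 further: 100% = tunicamycin at 10 µg/mL and 0% = DMSO alone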
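Test system: CHO CHOP reporter cells. Input: 500 CHO-CHOP cells per well. Medium: F12 with 10% FBS. Technique: luciferase luminescence. Measure: percent activation relative to tunicamycin control. Dosing: 10 µM compound, 0.5% DMSO. Timing: 16-18 h cell attachment, then 6 h compound exposure, 37 °C.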
CHOP inhibitor = inhibitors of CHOP induction in ER stress response; CHO-K1 CHOP-promoter luciferase, tunicamycin-induced, 15-18 h; inhibition, % at 10 µM; actives 3.8% (n = 220,000);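 active means compounds that reduced the stress-induced luciferase reporter signal by more than about 70% of percent inhibition, limit read from the data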;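 further: 0% = tunicamycin plus vehicle and 100% = wells without tunicamycin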
Fh CTSL1 inh = blocks F. hepatica cathepsin L1 in PFM18AAP counter-screen; recombinant F. hepatica cathepsin L1, Z-Leu-Arg-MCA fluorescence; actives 0.49% (n = 300,000); inhibition, % at 5.96 µM;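 active means inhibition above the mean of all tested compounds plus 3 SD, set per screening campaign, cut at about 17% in these data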;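 further: 0% = plate median of test compound wells and 100% = 1 µM Z-Phe-Ala-diazomethylketone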
UCH37 inh = blocks the human deubiquitinase UCH37. Q9Y5K5. purified proteasome/UCH37, Ub-AMC cleavage fluorescence. inhibition, % (test concentration not listed). actives 0.33% (n = 330,000);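 active means mean inhibition over replicate wells above about 20%, limit read from the data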;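 further: 0% = compound-free wells with enzyme and 100% = wells lacking proteasome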
Target sequence (Q9Y5K5 whole entry, looked up): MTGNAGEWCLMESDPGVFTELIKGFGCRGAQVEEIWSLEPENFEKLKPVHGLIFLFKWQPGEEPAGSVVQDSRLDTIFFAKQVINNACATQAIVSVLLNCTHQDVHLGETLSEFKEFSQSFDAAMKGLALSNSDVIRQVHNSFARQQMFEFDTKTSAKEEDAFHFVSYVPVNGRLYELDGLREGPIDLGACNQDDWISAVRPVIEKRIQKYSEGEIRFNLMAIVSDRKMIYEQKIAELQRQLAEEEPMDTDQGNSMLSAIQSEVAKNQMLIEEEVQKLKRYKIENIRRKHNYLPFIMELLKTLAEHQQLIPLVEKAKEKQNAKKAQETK
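system = Proteasome-associated human UCH37 deubiquitinase | amount = 0.15 nM proteasome as dispensed | medium = pH 7.4 Tris-HCl (50 mM) with ovalbumin, ATP-MgCl2, DTT | incubation = 30 min preincubation with enzyme, 25 min cleavage at room temperature | detection = AMC fluorescence 355/460 nm | read-out basis = percent inhibition | controls = no-proteasome and no-compound wells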
XBP1 UPR activ = activators of adaptive arm of unfolded protein response (XBP1). CHO-XBP1 luciferase reporter, IRE1-XBP1 UPR activation, luminescence; percent of tunicamycin response, DMSO as zero. AID 463104. activation, % at 20 µM. actives 0.33% (n = 330,000);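 active means versus positive control, 20 µM dose yields 30% or more activation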;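 further: 100% = tunicamycin at 10 µg/mL and 0% = DMSO only wells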
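Test system: CHO-XBP1 luciferase reporter cells | Buffer or medium: Serum-containing F12 medium, 10% FBS | Schedule: 6 h compound exposure at 37 °C, 5% CO2 | Detection: Steady-Glo luciferase glow luminescence, 10 min after reagent addition | Read-out basis: Activation, % of tunicamycin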
An asterisk follows results filed as active; . = not tested or not shown. The full list was thinned out, with hits kept by preference.

SMILES | CHOP UPR activ | CHOP inhibitor | Fh CTSL1 inh | UCH37 inh | XBP1 UPR activ
O=C(CNc1ccccc1Cl)NN=C1CCCc2ccccc21 | . | . | . | 2 | .
Cc1cccc2sc(NC(=O)C3CCCN(S(=O)(=O)c4cccc5nonc45)C3)nc12 (stereo not drawn) | 0 | 81* | 2 | 1 | -4
COC(=O)c1c(NC(=O)c2nn(C)cc2Cl)sc2c1CCCC2 | -1 | 74* | 3 | -332 | 6
O=C(COc1ccc(Cl)c(Cl)c1)NN1C(=O)C2C(C1=O)C1C=CC2C12CC2 (stereo not drawn) | 1 | 21 | -11 | 1 | -1
O=C1c2oc3ccccc3c(=O)c2C(c2cccs2)N1CCCN1CCOCC1 (stereo not drawn) | 2 | 80* | -1 | 0 | 9
CCc1ccc2[nH]c(=O)c(CN(Cc3ccccc3)C(=O)Nc3ccccc3OC)cc2c1 | 1 | 73* | 6 | -2 | 5
O=C(C=NO)NCCCN1CCCCCC1 | . | . | . | 0 | .
Cc1cc(-c2n[nH]c(=S)n2N=Cc2ccco2)n[nH]1 | . | . | . | 5 | .
O=c1[nH]n2c(=O)c3c([nH]c2c1N=Nc1cccc(Cl)c1)CCCC3 | -1 | -7 | 7 | 18 | -3
CCOc1cc(/C=C2\NC(=O)NC2=O)cc([N+](=O)[O-])c1O | -1 | 7 | 1 | 21* | -1
Cc1ccccc1NCC(=O)N/N=C/c1ccc([N+](=O)[O-])cc1 | -1 | -13 | 1 | . | 0
N#Cc1c(NCCCO)nc(-c2ccco2)c2c1CCCC2 | -1 | 12 | 18* | -225 | 0
COc1ccc(C(=O)NN=Cc2ccc(OC)c(COc3ccc(F)cc3)c2)cc1 | . | . | . | -3 | .
Cc1cc(NC(=O)CSc2nc3cc(Cl)ccc3o2)no1 | 2 | . | 7 | 1 | 0
O=C(Nc1ccc2oc(-c3ccccc3)nc2c1)c1ccccc1F | 5 | -7 | 4 | -4 | 3
CC(=NNC(=O)CON=C(C)c1cccs1)c1ccc(N)cc1 | . | . | . | 2 | .
O=C1/C(=C/c2cccnc2)Oc2cc(OS(=O)(=O)c3ccc(Cl)cc3)ccc21 | 2 | 78* | -1 | 5 | 0
C=CCn1c(COc2cccc(C)c2C)nnc1SCC(=O)N1CCN(c2ccccc2)CC1 | -1 | 71* | 0 | -1 | -5
CC(=NNC(=O)C1CCCC1)c1ccc(Cl)cc1Cl | . | . | . | 3 | .
CCCCCCNC(=O)CCc1nc2cccnc2n1Cc1ccc(OC)cc1 | 0 | . | . | 1 | -4
CC(NC(=O)CCl)c1ccc(Cl)c(Cl)c1 (stereo not drawn) | 3 | -8 | 23* | . | -1
O=C1C=C(c2ccccc2)C[C@H](c2cccs2)[C@H]1n1nnc([N+](=O)[O-])n1 | 4 | 60 | 33* | 2 | 0
O=C(Cc1cccs1)Nc1cccc(-c2nnc(-c3ccco3)o2)c1 | 2 | 38 | -5 | 0 | -3
Cc1cc(C(=O)NN=Cc2cc(C(C)(C)C)c(O)c(C(C)(C)C)c2)n[nH]1 | . | . | . | 2 | .
CSc1ccccc1NC(=O)CON=C(C)c1cc2ccccc2o1 | . | . | . | -1 | .
SMILES | CHOP UPR activ | CHOP inhibitor | Fh CTSL1 inh | UCH37 inh | XBP1 UPR activ
Cc1ccc(-c2csc(/C=C3\SC(C)C(=O)N3CC(=O)Nc3ccccc3F)n2)cc1 (stereo not drawn) | 2 | 93* | 0 | -6 | -1
O=C(CN1CCSCC1)NN=Cc1cccc(Cl)c1 | . | . | . | 5 | .
O=C(O)CN1C(=O)/C(=C\c2cc(Br)ccc2OCc2ccccc2F)SC1=S | -1 | . | 3 | 24* | -8
O=C(O)c1ccccc1NS(=O)(=O)c1ccc(NN=Cc2ccc(O)c(O)c2)c([N+](=O)[O-])c1 | . | . | . | 18 | .
COc1cc(C(=O)COC(=O)CNC(=O)C2CCCCC2)cc(OC)c1OC | 0 | 3 | 36* | 3 | -1
CCCCCCCCNC(=O)CCNC(=O)c1ccc(C(C)(C)C)cc1 | 0 | 93* | 4 | 7 | -2
COc1ccc(-c2noc(CCCC(=O)Nc3ccc(C(N)=O)cc3)n2)cc1 | -5 | 82* | -2 | 0 | -2
O=C(Oc1ccc2c(=O)c(Oc3ccc4ccccc4c3)coc2c1)c1cncc(Br)c1 | 1 | -11 | -4 | -1 | -1
Cc1ccccc1Cn1cc(NC(=O)c2noc3c2CC(C(C)(C)C)CC3)cn1 (stereo not drawn) | 1 | 86* | 3 | -8 | 2
C(=N\Nc1ncnc2sc3c(c12)CCC3)/c1ccncc1 | -2 | -10 | 2 | . | 15
O=C(CN1C(=O)/C(=C\C=C\c2ccccc2)SC1=S)Nc1ccc(F)cc1 | 4 | 89* | 4 | 5 | -2
Cc1ccc(-c2nn(-c3ccccc3)cc2/C=N/n2c(-c3cccs3)n[nH]c2=S)cc1 | 2 | 21 | 2 | . | 3
COc1ccccc1C1c2ccc3ccccc3c2Oc2ncn(CCN(C)C)c(=N)c21 (stereo not drawn) | 2 | . | 6 | 8 | 3
COc1ccc(-c2nnc(SCC(=O)Nc3cccc(Cl)c3)o2)cc1 | -5 | 89* | -1 | 1 | 2
C=CCNC(=O)/C(C#N)=C/c1ccc(C)o1 | 0 | 5 | 1 | 22* | 0
O=C(COC(=O)c1n[nH]c(=O)c2ccccc12)c1ccc(Cl)cc1 | 1 | -29 | 7 | . | 0
NC(=S)N/N=C/c1ccc(-c2ccc(Cl)c(Cl)c2)o1 | 6 | 47 | 23* | . | 7
COc1cc(C=C(c2nc3ccccc3s2)c2nc3ccccc3s2)ccc1O | 2 | 74* | 0 | 6 | 1
CCOc1ccc(N=Nc2c(=O)[nH]n3c(=O)c4c([nH]c23)CCCC4)cc1 | -1 | 87* | 5 | 25* | -3
CSc1ncc(CN2CCc3c([nH]c4ccccc34)C2c2cccc(O)c2)cn1 (stereo not drawn) | 0 | 86* | 2 | -2 | 3
COCCN=c1scc(-c2ccco2)n1/N=C/c1ccc(O)c(O)c1O | 23 | -80 | 1 | . | 6
Cc1ccc(-n2nc(C)c3c2OC(N)=C(C#N)C3c2ccc(F)cc2)cc1 (stereo not drawn) | 0 | 83* | 2 | 5 | -1
CNc1nc(NN=Cc2cc3c(cc2[N+](=O)[O-])OCO3)nc(Nc2ccccc2)n1 | . | . | . | 7 | .
FC(F)(F)Oc1ccc(Nc2nc3ccccc3o2)cc1 | 6 | 91* | 4 | 4 | 10
Cc1ccc(-c2nc(CSCC(=O)N3CCN(c4ccccn4)CC3)c(C)o2)cc1 | -2 | 78* | 1 | 2 | 5
SMILES | CHOP UPR activ | CHOP inhibitor | Fh CTSL1 inh | UCH37 inh | XBP1 UPR activ
CC(=O)/C(=N\Nc1ccccc1)Sc1cccc2cccnc12 | 1 | 15 | -8 | . | 1
O=C(CCS(=O)(=O)c1cc(Br)cc2c1N(C(=O)C1CC1)CC2)N1CCN(c2ccccn2)CC1 | -1 | 23 | 1 | 3 | -2
CC(=NOC(=O)c1ccccc1)c1oc(C)nc1C | . | . | . | 3 | .
Cc1nc(NC(=O)CC(C)C)sc1-c1csc(Nc2ccc(Cl)cc2Cl)n1 | 3 | 26 | -1 | -4 | 2
O=C(CC(=O)c1c(F)cccc1Cl)c1ccccc1O | 0 | . | 4 | 7 | 8
COc1ccc(OCC(=O)NN=C/C(C)=C/c2ccco2)c(Br)c1 | . | . | . | -4 | .
CCc1ccc(NC(=O)CC(C)=NNC(=O)COc2ccc(C)cc2Br)cc1 | . | . | . | -1 | .
Nc1nc(SCc2ccc(Cl)cc2Cl)n[nH]1 | -2 | 28 | 1 | -1 | 0
O=C(NN=Cc1cccnc1)c1cc2c(ccc3ccccc32)o1 | . | . | . | -5 | .
